Measurements: ChEMBL document CHEMBL3352534, “A prodrug strategy for the oral delivery of a poorly soluble HCV NS5B thumb pocket 1 polymerase inhibitor using self-emulsifying drug delivery systems (SEDDS)” (Bioorg Med Chem Lett, 2015)
≈ marks a conversion by molar mass, not a printed value.

Tests used:
Liver microsome [1] = test: Prodrug conversion in rat liver microsomes assessed as half life
Liver microsome [2] = test: Prodrug conversion in human liver microsomes assessed as half life
[3] = Prodrug solubility in capmul; assay type: ADME
[4] = Prodrug solubility in solutol; assay type: ADME
[5] = Prodrug solubility in Labrasol; assay type: ADME
[6] = Dissociation constant, pKa of the compound; assay type: physicochemical
Rattus norvegicus [7] = test: (§1) Cmax in rat plasma at 10 mg/kg, po using 10.6% PEG400, 5.4% Cremophor EL, 2.6% Labrasol, 1.4% Capmul MCM in water (80%) vehicle; assay type: ADME, organism-based; set-up: dose 10 mg/kg, route oral; conditions: in vivo, BLD = below limit of detection
Outline: (§2)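 Fasted rats were given a single 10 mg/kg oral dose, with n = 3 per dose and route. Plasma was extracted by solid-phase extraction. Analysis used HPLC with diode-array UV (200–400 nm, peak height at best S/N) or LC/MS. Calibration standards were made in blank plasma, with LOQ 7–14 ng/mL. Parameters came from noncompartmental analysis.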

Rattus norvegicus [8] = test: AUC in rat plasma at 10 mg/kg, po using 10.6% PEG400, 5.4% Cremophor EL, 2.6% Labrasol, 1.4% Capmul MCM in water (80%) vehicle; assay type: ADME, organism-based; set-up: dose 10 mg/kg, route oral; conditions: in vivo, BLD = below limit of detection; outline: as §2
Rattus norvegicus [9] = test: Cmax in rat plasma assessed as (E)-3-(4-(1-(2-(5-chloropyrimidin-2-yl)-3-cyclopentyl-1-methyl-1H-indole-6-carboxamido)cyclobutanecarboxamido)-2-ethoxyphenyl)acrylic acid at 10 mg/kg, po using 10.6% PEG400, 5.4% Cremophor EL, 2.6% Labrasol, 1.4% Capmul MCM in water (80%) vehicle; assay type: ADME, organism-based; set-up: dose 10 mg/kg, route oral; conditions: in vivo; outline: as §2
Rattus norvegicus [10] = test: AUC in rat plasma assessed as (E)-3-(4-(1-(2-(5-chloropyrimidin-2-yl)-3-cyclopentyl-1-methyl-1H-indole-6-carboxamido)cyclobutanecarboxamido)-2-ethoxyphenyl)acrylic acid at 10 mg/kg, po using 10.6% PEG400, 5.4% Cremophor EL, 2.6% Labrasol, 1.4% Capmul MCM in water (80%) vehicle; assay type: ADME, organism-based; set-up: dose 10 mg/kg, route oral; conditions: in vivo; outline: as §2
Rattus norvegicus [11] = test: (§3) Cmax in rat plasma at 10 mg/kg, po using 0.5% Methyl cellulose, 0.3% Tween-80, 1% N-methylpyrrolidone in water vehicle; assay type: ADME, organism-based; set-up: dose 10 mg/kg, route oral; conditions: in vivo, BLD = below limit of detection; outline: as §2
Rattus norvegicus [12] = test: (§4) AUC in rat plasma at 10 mg/kg, po using 0.5% Methyl cellulose, 0.3% Tween-80, 1% N-methylpyrrolidone in water vehicle; assay type: ADME, organism-based; set-up: dose 10 mg/kg, route oral; conditions: in vivo, BLD = below limit of detection; outline: as §2
Rattus norvegicus [13] = test: Cmax in rat plasma assessed as (E)-3-(4-(1-(2-(5-chloropyrimidin-2-yl)-3-cyclopentyl-1-methyl-1H-indole-6-carboxamido)cyclobutanecarboxamido)-2-ethoxyphenyl)acrylic acid at 10 mg/kg, po using 0.5% Methyl cellulose, 0.3% Tween-80, 1% N-methylpyrrolidone in water vehicle; assay type: ADME, organism-based; set-up: dose 10 mg/kg, route oral; conditions: in vivo; outline: as §2
Rattus norvegicus [14] = test: AUC in rat plasma assessed as (E)-3-(4-(1-(2-(5-chloropyrimidin-2-yl)-3-cyclopentyl-1-methyl-1H-indole-6-carboxamido)cyclobutanecarboxamido)-2-ethoxyphenyl)acrylic acid at 10 mg/kg, po using 0.5% Methyl cellulose, 0.3% Tween-80, 1% N-methylpyrrolidone in water vehicle; assay type: ADME, organism-based; set-up: dose 10 mg/kg, route oral; conditions: in vivo; outline: as §2
[15] = Solubility of the compound at pH 6.8; assay type: physicochemical; conditions: buffer
Rattus norvegicus [16] = test: Oral bioavailability in rat assessed as (E)-3-(4-(1-(2-(5-chloropyrimidin-2-yl)-3-cyclopentyl-1-methyl-1H-indole-6-carboxamido)cyclobutanecarboxamido)-2-ethoxyphenyl)acrylic acid at 10 mg/kg using 10.6% PEG400, 5.4% Cremophor EL, 2.6% Labrasol, 1.4% Capmul MCM in water (80%) vehicle; assay type: ADME, organism-based; conditions: in vivo
Rhesus monkey [17] = test: Oral bioavailability in monkey assessed as (E)-3-(4-(1-(2-(5-chloropyrimidin-2-yl)-3-cyclopentyl-1-methyl-1H-indole-6-carboxamido)cyclobutanecarboxamido)-2-ethoxyphenyl)acrylic acid at 10 mg/kg using 10.6% PEG400, 5.4% Cremophor EL, 2.6% Labrasol, 1.4% Capmul MCM in water (80%) vehicle; assay type: ADME, organism-based, Macaca mulatta; conditions: in vivo
Canis familiaris [18] = test: Oral bioavailability in dog assessed as (E)-3-(4-(1-(2-(5-chloropyrimidin-2-yl)-3-cyclopentyl-1-methyl-1H-indole-6-carboxamido)cyclobutanecarboxamido)-2-ethoxyphenyl)acrylic acid at 10 mg/kg using 10.6% PEG400, 5.4% Cremophor EL, 2.6% Labrasol, 1.4% Capmul MCM in water (80%) vehicle; assay type: ADME, organism-based, Canis lupus familiaris; conditions: in vivo
[19] = AUC in dog at 10 mg/kg, po using 10.6% PEG400, 5.4% Cremophor EL, 2.6% Labrasol, 1.4% Capmul MCM in water (80%) vehicle; assay type: ADME, organism-based, Canis lupus familiaris; set-up: dose 10 mg/kg, route oral; conditions: plasma
Plasma [20] = test: Prodrug conversion in rat plasma assessed as half life; assay type: ADME, cell-free
Outline: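 Rat plasma (from centrifuged whole blood) was incubated with 2 µM compound at 37 °C. Samples were quenched 1:3 with acetonitrile/methanol 1:1, centrifuged and analysed by HPLC-PDA. Half-life was taken as 0.693/first-order rate of loss of the starting compound.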

[21] = Prodrug solubility in PEG400; assay type: ADME
[22] = as §1; assay type: ADME, organism-based; set-up: dose 10 mg/kg, route oral; conditions: plasma; outline: as §2
Rattus norvegicus [23] = test: AUC in rat assessed as (E)-3-(4-(1-(2-(5-chloropyrimidin-2-yl)-3-cyclopentyl-1-methyl-1H-indole-6-carboxamido)cyclobutanecarboxamido)-2-ethoxyphenyl)acrylic acid at 2 mg/kg, iv; assay type: ADME, organism-based, Plasma; set-up: dose 2 mg/kg, route intravenous; conditions: in vivo
Outline: (§5)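 Overnight-fasted rats received 2 mg/kg IV in 70% PEG400:30% water, n = 3. Plasma parent drug was quantified after solid-phase extraction by HPLC-UV or LC/MS against blank-plasma calibration standards (LOQ 7–14 ng/mL). Noncompartmental analysis gave the PK parameters.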

Rattus norvegicus [24] = test: Mean residence time in rat assessed as (E)-3-(4-(1-(2-(5-chloropyrimidin-2-yl)-3-cyclopentyl-1-methyl-1H-indole-6-carboxamido)cyclobutanecarboxamido)-2-ethoxyphenyl)acrylic acid at 2 mg/kg, iv; assay type: ADME, organism-based; set-up: dose 2 mg/kg, route intravenous; conditions: in vivo; outline: as §5
Rattus norvegicus [25] = test: Half life in rat assessed as (E)-3-(4-(1-(2-(5-chloropyrimidin-2-yl)-3-cyclopentyl-1-methyl-1H-indole-6-carboxamido)cyclobutanecarboxamido)-2-ethoxyphenyl)acrylic acid at 2 mg/kg, iv; assay type: ADME, organism-based; set-up: dose 2 mg/kg, route intravenous; conditions: in vivo; outline: as §5
Rattus norvegicus [26] = test: Volume of distribution at steady state in rat assessed as (E)-3-(4-(1-(2-(5-chloropyrimidin-2-yl)-3-cyclopentyl-1-methyl-1H-indole-6-carboxamido)cyclobutanecarboxamido)-2-ethoxyphenyl)acrylic acid at 2 mg/kg, iv; assay type: ADME, organism-based; set-up: dose 2 mg/kg, route intravenous; conditions: in vivo; outline: as §5
Rhesus monkey [27] = test: AUC in monkey assessed as (E)-3-(4-(1-(2-(5-chloropyrimidin-2-yl)-3-cyclopentyl-1-methyl-1H-indole-6-carboxamido)cyclobutanecarboxamido)-2-ethoxyphenyl)acrylic acid at 10 mg/kg using 10.6% PEG400, 5.4% Cremophor EL, 2.6% Labrasol, 1.4% Capmul MCM in water (80%) vehicle; assay type: ADME, organism-based, Macaca mulatta, Plasma; set-up: dose 10 mg/kg; conditions: in vivo
Canis familiaris [28] = test: AUC in dog assessed as (E)-3-(4-(1-(2-(5-chloropyrimidin-2-yl)-3-cyclopentyl-1-methyl-1H-indole-6-carboxamido)cyclobutanecarboxamido)-2-ethoxyphenyl)acrylic acid at 10 mg/kg using 10.6% PEG400, 5.4% Cremophor EL, 2.6% Labrasol, 1.4% Capmul MCM in water (80%) vehicle; assay type: ADME, organism-based, Canis lupus familiaris, Plasma; set-up: dose 10 mg/kg; conditions: in vivo
Plasma [29] = test: Prodrug conversion in human plasma assessed as half life
[30] = Prodrug conversion in simulated gastric fluid assessed as half life; assay type: ADME; conditions: simulated gi fluid
Outline: (§6)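 Incubations used 2 µM compound at 37 °C in either SGF (0.2% NaCl/HCl, pH 1.2, pepsin 3.2 mg/mL) or SIF (KH2PO4/NaOH, pH 7.5, pancreatin 10 mg/mL). Samples were quenched 1:2 with acetonitrile/methanol 1:1 and analysed by HPLC. t1/2 = 0.693/first-order disappearance rate.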

Intestine = test: Prodrug conversion in rat intestinal microsomes assessed as half life
[31] = Prodrug conversion in simulated intestinal fluid assessed as half life; assay type: ADME; conditions: simulated gi fluid; outline: as §6
[32] = Prodrug conversion in human intestinal microsomes assessed as half life
[33] = as §3; assay type: ADME, organism-based; set-up: dose 10 mg/kg, route oral; conditions: plasma; outline: as §2
[34] = as §4; assay type: ADME, organism-based; set-up: dose 10 mg/kg, route oral; conditions: plasma; outline: as §2

Row | t1/2 (Liver microsome [1]) | t1/2 (Liver microsome [2]) | solubility [3] | solubility [4] | solubility [5] | Cmax (Rattus norvegicus [7]) | AUC (Rattus norvegicus [8]) | Cmax (Rattus norvegicus [9]) | AUC (Rattus norvegicus [10]) | Cmax (Rattus norvegicus [13]) | AUC (Rattus norvegicus [14]) | solubility [15] | t1/2 (Plasma [20]) | t1/2 [30] | t1/2 (Intestine) | t1/2 [32] | Structure (SMILES) | other results
1 | 9 min | 21 min | < 100 mg/mL | < 100 mg/mL | < 100 mg/mL | BLD | BLD | 260 nM | 1.5 µM·h |  |  |  |  |  |  |  | CCOc1cc(NC(=O)C2(NC(=O)c3ccc4c(C5CCCC5)c(-c5ncc(Cl)cn5)n(C)c4c3)CCC2)ccc1/C=C/C(=O)OCC(=O)N1CCN(C)CC1 | pKa [6]: 6.6
2 | 8 min | 89 min |  |  |  |  |  |  |  | 80 nM | 0.49 µM·h | 0.781 mg/mL (≈ 0.966 mM) |  |  |  |  | CCOc1cc(NC(=O)C2(NC(=O)c3ccc4c(C5CCCC5)c(-c5ncc(Cl)cn5)n(C)c4c3)CCC2)ccc1/C=C/C(=O)OCOP(=O)(O)OC(C)(C)C | Cmax (Rattus norvegicus [11]): BLD; AUC (Rattus norvegicus [12]): BLD
3 |  |  | > 100 mg/mL | > 200 mg/mL | > 200 mg/mL |  | BLD | 9200 nM | 38.5 µM·h |  |  |  | 86 min |  |  |  | CCOc1cc(NC(=O)C2(NC(=O)c3ccc4c(C5CCCC5)c(-c5ncc(Cl)cn5)n(C)c4c3)CCC2)ccc1/C=C/C(=O)OCC(=O)N(C)C | F (Rattus norvegicus [16]): 38%; F (Rhesus monkey [17]): 35%; F (Canis familiaris [18]): 4%; AUC [19]: 0.69 µM·h; solubility [21]: > 200 mg/mL; Cmax [22]: 20 nM; AUC (Rattus norvegicus [23]): 10.5 µM·h; MRT (Rattus norvegicus [24]): 168 min; t1/2 (Rattus norvegicus [25]): 126 min; Vdss (Rattus norvegicus [26]): 0.73 L/kg; AUC (Rhesus monkey [27]): 26 µM·h; AUC (Canis familiaris [28]): 11.5 µM·h
4 | 44 min | 48 min | < 15 mg/mL | < 15 mg/mL | < 30 mg/mL | BLD | BLD | 4000 nM | 19.3 µM·h |  |  |  | 110 min | 51 min | 76 min | 205 min | CCOc1cc(NC(=O)C2(NC(=O)c3ccc4c(C5CCCC5)c(-c5ncc(Cl)cn5)n(C)c4c3)CCC2)ccc1/C=C/C(=O)OCC(=O)N1CCOCC1 | t1/2 (Plasma [29]): > 300 min; t1/2 [31]: 190 min
5 | 9 min | 10 min |  |  |  |  |  |  |  | 4200 nM | 14.5 µM·h | 0.14 mg/mL (≈ 0.186 mM) |  | 78 min | 5 min | 28 min | CCOc1cc(NC(=O)C2(NC(=O)c3ccc4c(C5CCCC5)c(-c5ncc(Cl)cn5)n(C)c4c3)CCC2)ccc1/C=C/C(=O)OCOP(=O)(O)O | Cmax [33]: 50 nM; AUC [34]: 0.09 µM·h
